A short description of test [1]: Stimulation of [35S]GTP-gamma-S, binding at Opioid receptor kappa 1; not active. It counts as functional. In short, it runs like this: (§1)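 Membranes from cells expressing the receptor, washed and resuspended in 20 mM Hepes, 10 mM MgCl2, 100 mM NaCl, pH 7.4. 8–15 μg protein incubated 60 min at 25 °C with 50 pM [35S]GTP-γ-S, 10 μM GDP and test compound. Bound label collected on glass fiber filters and counted; EC50 for stimulation of binding.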

The nature of test [2]: Maximum efficacy for [35S]GTP-gamma-S, binding to mu opioid receptor; not active. Type of test: functional. The essentials:
as §1
On the technique in general: GTPγS is a poorly hydrolysed GTP analogue; its binding reports G protein activation.

A short description of test [3]: Inhibition of [3H]DPDPE binding to Opioid receptor delta 1. The essentials:
(§2)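 Membranes from cells expressing the receptor, homogenized and washed in Tris, resuspended in 50 mM Tris pH 7.5. Incubated 60–120 min at 25 °C with [3H]DAMGO (mu), [3H]DPDPE (delta) or [3H]U69593 (kappa), about 15–30 μg protein. Filtration on glass fiber filters, scintillation counting. IC50 from at least six test concentrations; Ki by Cheng–Prusoff.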

The nature of test [4]: Stimulation of [35S]GTP-gamma-S, binding at Opioid receptor mu1; not active. Type of test: functional. In short, it runs like this: as §1
Test [5] is described as follows: Maximum efficacy for [35S]GTP-gamma-S, binding to Opioid receptor kappa 1; not active. Type of test: functional. The essentials: as §1
Test [6] is described as follows: Maximum efficacy for [35S]GTP-gamma-S, binding to Opioid receptor delta 1. It counts as functional. The essentials: as §1
Test [7] is described as follows: Inhibition of [3H]DAMGO binding to Opioid receptor mu 1. The essentials: as §2
Test [8] is described as follows: Inhibition of [3H]U-69593 binding to Opioid receptor kappa 1. The essentials: as §2
Test [9] in a line: Maximum efficacy for [35S]GTP-gamma-S, binding to Opioid receptor mu 1. It counts as functional. The essentials: as §1
Test [10] in a line: Maximum efficacy for [35S]GTP-gamma-S, binding to Opioid receptor kappa 1. It counts as functional. The essentials:
as §1

Test [11] in a line: Stimulation of [35S]GTP-gamma-S, binding at Opioid receptor kappa; no activity. It counts as functional. The essentials:
as §1

Test [12] in a line: Maximum efficacy for [35S]GTP-gamma-S, binding to Opioid receptor kappa 1; no activity. Type of test: functional. The essentials: as §1

pKi: −log10 of the molar value. Active and inactive are the calls of the source. The calls are words filed in the database; no cut-off is given here.

The pKi is −log10 of the Ki, conventionally taken in molar units. A high value points to a small Ki.

Consider `COc1ccc2c3c1O[C@H]1C(SC4OC(C(=O)O)C(OC(C)=O)C(OC(C)=O)C4OC(C)=O)C=C[C@H]4[C@@H](C2)N(C)CC[C@]314` (stereo partly drawn), for which the EC50 entry in [1] and in test [4] was “Not Active” throughout. The Emax result in test [2] and in test [5] was “inactive” in each case. Also, the negative logarithm of the Ki (pKi) in test [3] was 2.57; in [7], 3.33; in test [8], below 2.00. In addition, in test [6], the Emax was 44.2.
Regarding `CC(=O)OCC1OC(SC2C=C[C@H]3[C@H]4Cc5ccc(O)c6c5[C@@]3(CCN4C)[C@H]2O6)C(OC(C)=O)C(OC(C)=O)C1OC(C)=O` (stereo in doubt; 5e) [listing 1 of 2 here], the Emax in test [9] is 76; in [10], 26.5; in [6] it was 45.5.
As for `CC(=O)OC1C(SC2C=C[C@H]3[C@H]4Cc5ccc(O)c6c5[C@@]3(CCN4C)[C@H]2O6)OC(C(=O)O)C(OC(C)=O)C1OC(C)=O` (stereo partly drawn), the Emax in test [9] turned out to be 46.6; in test [6], 78.7. Moreover, the EC50 entry in test [1] is listed as “Not Active”. The pKi in test [3] is 4.50; in test [7], 5.06; in test [8], 3.54. In [5], the Emax entry is “inactive”.
As to `COC(=O)C1OC(SC2C=C[C@H]3[C@H]4Cc5ccc(OC(C)=O)c6c5[C@@]3(CCN4C)[C@H]2O6)C(OC(C)=O)C(OC(C)=O)C1OC(C)=O` (stereo partly drawn), the values for the Emax in [9] and in [6] were 37.8 and 46.8, respectively. Besides, the EC50 entry in [11] is given as “Not Active”. For the same compound, the Emax entry in test [12] was “inactive”. The pKi in test [3] was 3.28; in test [7], 4.00; in test [8] it was 3.72.
`CC(=O)OCC1OC(SC2C=C[C@H]3[C@H]4Cc5ccc(OC(C)=O)c6c5[C@@]3(CCN4C)[C@H]2O6)C(OC(C)=O)C(OC(C)=O)C1OC(C)=O` (stereo partly drawn): the Emax is 44.1 in [9], 36.9 in test [10] and 39.3 in [6]. The results for the pKi in test [3], in test [7] and in test [8] were 3.12, 3.52 and 2.86, respectively.
Consider `COC(=O)C1OC(SC2C=C[C@H]3[C@H]4Cc5ccc(OC)c6c5[C@@]3(CCN4C)[C@H]2O6)C(OC(C)=O)C(OC(C)=O)C1OC(C)=O` (stereo partly drawn), for which the Emax in [9] turned out to be 19.3; in [10], 24.3; in [6], 64.3. In addition, the values for the negative-log Ki (pKi) in test [3], in test [7] and in [8] were 3.36, 4.19 and 3.30, respectively.
`CC(=O)OC1C(CO)OC(SC2C=C[C@H]3[C@H]4Cc5ccc(O)c6c5[C@@]3(CCN4C)[C@H]2O6)C(OC(C)=O)C1OC(C)=O` (stereo partly drawn): the Emax in test [9] was determined as 64.5; in [10] it was 42.5; in [6], 51.5. Further, the values for the pKi in test [3], in test [7] and in [8] were 4.25, 5.27 and 3.87, respectively.
Take `CN1CC[C@]23c4c5ccc(O)c4O[C@H]2[C@@H](O[C@@H]2O[C@H](C(=O)O)[C@@H](O)[C@H](O)[C@H]2O)C=C[C@H]3[C@H]1C5` [MORPHINE GLUCURONIDE]: the Emax in test [9] was 45; in test [6] it was 80. For the same compound, the Emax entry in test [12] is “inactive”. The pKi in test [3] is 3.77; in test [7], 4.89; in test [8], 2.39.
On to `CC(=O)OCC1OC(SC2C=C[C@H]3[C@H]4Cc5ccc(O)c6c5[C@@]3(CCN4C)[C@H]2O6)C(OC(C)=O)C(OC(C)=O)C1OC(C)=O` (stereo in doubt; 5e) [listing 2 of 2 here], for which the pKi in [3] is 4.71; in test [8], 2.53.
With `COC(=O)C1OC(SC2C=C[C@H]3[C@H]4Cc5ccc(O)c6c5[C@@]3(CCN4C)[C@H]2O6)C(OC(C)=O)C(OC(C)=O)C1OC(C)=O` (stereo partly drawn), the Emax turned out to be 88.3 in [9], 23.5 in test [10] and 104 in [6]. For the same compound, the negative logarithm of the Ki (pKi) was 4.81 in [3], 5.27 in [7] and 4.96 in test [8].
In the case of `CN1CC[C@]23c4c5ccc(O)c4O[C@H]2[C@@H](O)C=C[C@H]3[C@H]1C5`, the Emax in [9] was found to be 93.

Values taken from ChEMBL document CHEMBL1138838, “Design, chemical synthesis, and biological evaluation of thiosaccharide analogues of morphine- and codeine-6-glucuronide” (J Med Chem, 2004).
